The text below walks through data of PMC10864842 (Saudi Pharmaceutical Journal : SPJ, 2024).

Data set [1] deals with MDA-MB-231 breast cancer cells. Nature of the data set: MTT assay on MDA-MB-231 cells. Format: cell-based. Particulars: Homo sapiens. An outline of the steps: (§1)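 Cells kept in DMEM with 10% (v/v) FBS and 1% (v/v) streptomycin/penicillin at 37 °C and 5% CO2. About 10^4 cells/ml were seeded and grown for 24 h. Test compounds in DMSO were added at 6.25, 12.5, 25, 50 and 100 µg/ml for 24 and 48 h. Medium was replaced with 5 mg/mL MTT for 3–4 h. Formazan was dissolved in acidified isopropanol and read at 630 nm. Viability is expressed as % of untreated cells.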
For orientation: Tetrazolium dyes change colour on reduction, which living cells bring about.

A short description of data set [2]: MTT assay on oral epithelial normal cells. In kind it is cell-based. Summed up:
as §1

Data set [3] addresses T1, KSP ATPase (Homo sapiens, UniProt P52732).
T1 sequence (P52732 1-1056): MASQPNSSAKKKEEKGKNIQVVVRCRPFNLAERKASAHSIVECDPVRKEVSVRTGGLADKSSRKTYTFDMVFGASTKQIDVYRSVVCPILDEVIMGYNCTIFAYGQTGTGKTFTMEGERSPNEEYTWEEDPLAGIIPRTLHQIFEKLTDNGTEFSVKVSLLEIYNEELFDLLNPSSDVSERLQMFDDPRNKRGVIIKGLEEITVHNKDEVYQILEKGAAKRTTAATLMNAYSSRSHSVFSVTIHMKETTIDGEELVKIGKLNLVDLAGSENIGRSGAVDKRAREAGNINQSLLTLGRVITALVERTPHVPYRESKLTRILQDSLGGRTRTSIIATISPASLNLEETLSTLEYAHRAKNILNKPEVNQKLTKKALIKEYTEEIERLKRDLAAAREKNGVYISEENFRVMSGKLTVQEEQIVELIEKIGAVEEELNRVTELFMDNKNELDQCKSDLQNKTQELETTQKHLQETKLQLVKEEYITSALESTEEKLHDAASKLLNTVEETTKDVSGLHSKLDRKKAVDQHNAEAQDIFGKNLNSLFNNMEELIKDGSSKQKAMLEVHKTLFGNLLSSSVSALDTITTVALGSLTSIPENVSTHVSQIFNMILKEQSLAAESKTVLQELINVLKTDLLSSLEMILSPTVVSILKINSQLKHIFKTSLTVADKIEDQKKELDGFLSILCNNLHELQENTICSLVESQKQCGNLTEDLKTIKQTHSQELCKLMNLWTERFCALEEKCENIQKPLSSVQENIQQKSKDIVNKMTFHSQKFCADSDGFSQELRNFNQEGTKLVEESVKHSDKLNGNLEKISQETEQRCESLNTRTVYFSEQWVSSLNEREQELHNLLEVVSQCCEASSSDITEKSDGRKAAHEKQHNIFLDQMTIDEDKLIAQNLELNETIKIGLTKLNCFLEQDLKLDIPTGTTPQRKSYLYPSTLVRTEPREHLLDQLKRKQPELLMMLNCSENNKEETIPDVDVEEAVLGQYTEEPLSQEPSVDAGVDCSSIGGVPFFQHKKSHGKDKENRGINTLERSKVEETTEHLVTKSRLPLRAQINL
Nature of the data set: Microtubule-activated KSP ATPase end-point assay. Format: biochemical. Particulars: read-out: KSP ATPase inhibition [%].

For data set [4], the target named is T1, KSP ATPase. Nature of the data set: Microtubule-activated KSP ATPase kinetic assay. In kind it is biochemical.
The target in the next data set is PI3Kδ (Homo sapiens, UniProt O00329). Nature of the data set: PI3Kδ inhibition assay. Format: biochemical.
Chain of PI3Kδ (O00329 whole entry): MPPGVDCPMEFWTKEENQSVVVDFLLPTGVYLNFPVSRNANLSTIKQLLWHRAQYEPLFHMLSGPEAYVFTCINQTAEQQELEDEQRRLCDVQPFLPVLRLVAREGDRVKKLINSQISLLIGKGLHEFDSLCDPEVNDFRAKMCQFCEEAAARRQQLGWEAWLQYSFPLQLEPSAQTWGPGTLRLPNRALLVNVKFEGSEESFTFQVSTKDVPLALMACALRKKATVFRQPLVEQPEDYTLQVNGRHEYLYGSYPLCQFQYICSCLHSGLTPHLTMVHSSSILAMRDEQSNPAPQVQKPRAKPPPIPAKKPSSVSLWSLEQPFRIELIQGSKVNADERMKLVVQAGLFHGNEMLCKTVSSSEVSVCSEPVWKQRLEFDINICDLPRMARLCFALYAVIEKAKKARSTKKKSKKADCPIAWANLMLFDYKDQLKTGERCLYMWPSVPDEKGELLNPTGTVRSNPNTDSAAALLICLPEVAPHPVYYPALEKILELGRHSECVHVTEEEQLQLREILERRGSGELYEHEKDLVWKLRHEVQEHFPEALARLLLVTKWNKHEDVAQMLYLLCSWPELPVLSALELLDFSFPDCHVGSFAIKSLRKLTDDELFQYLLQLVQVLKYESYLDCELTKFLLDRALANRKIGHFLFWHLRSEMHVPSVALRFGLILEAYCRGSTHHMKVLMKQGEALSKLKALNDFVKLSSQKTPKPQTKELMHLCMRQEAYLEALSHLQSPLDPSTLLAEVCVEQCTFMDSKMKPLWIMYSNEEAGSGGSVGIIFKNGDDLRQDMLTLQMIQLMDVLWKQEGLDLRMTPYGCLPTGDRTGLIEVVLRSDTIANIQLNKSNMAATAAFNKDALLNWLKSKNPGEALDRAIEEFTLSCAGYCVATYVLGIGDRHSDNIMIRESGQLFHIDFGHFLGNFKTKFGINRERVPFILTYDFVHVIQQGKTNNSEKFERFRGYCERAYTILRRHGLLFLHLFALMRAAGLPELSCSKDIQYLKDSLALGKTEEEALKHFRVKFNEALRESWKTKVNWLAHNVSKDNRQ
Chain of PI3Kδ (P27986 whole entry partner): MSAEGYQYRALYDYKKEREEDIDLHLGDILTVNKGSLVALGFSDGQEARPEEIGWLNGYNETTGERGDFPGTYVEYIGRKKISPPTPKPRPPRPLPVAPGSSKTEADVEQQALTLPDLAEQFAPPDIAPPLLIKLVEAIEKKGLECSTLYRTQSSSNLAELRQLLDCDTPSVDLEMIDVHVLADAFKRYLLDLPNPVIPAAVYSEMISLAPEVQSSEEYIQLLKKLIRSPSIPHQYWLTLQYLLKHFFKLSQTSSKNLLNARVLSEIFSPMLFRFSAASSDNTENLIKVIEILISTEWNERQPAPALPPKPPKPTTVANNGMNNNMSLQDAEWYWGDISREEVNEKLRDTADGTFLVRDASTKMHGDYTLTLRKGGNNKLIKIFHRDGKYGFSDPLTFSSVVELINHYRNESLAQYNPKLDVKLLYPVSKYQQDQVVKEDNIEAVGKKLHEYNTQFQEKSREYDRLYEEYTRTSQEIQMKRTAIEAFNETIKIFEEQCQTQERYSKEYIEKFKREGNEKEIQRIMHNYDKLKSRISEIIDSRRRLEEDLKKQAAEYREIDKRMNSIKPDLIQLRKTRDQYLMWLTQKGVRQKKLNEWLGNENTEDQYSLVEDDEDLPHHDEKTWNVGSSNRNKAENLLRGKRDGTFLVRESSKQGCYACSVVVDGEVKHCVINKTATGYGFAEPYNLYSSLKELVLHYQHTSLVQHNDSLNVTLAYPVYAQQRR
Data set [5] concerns MDA-MB-231 cells. Nature of the data set: Morphological study by inverted microscope. Format: cell-based. Particulars: 48 h. An outline of the steps:
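MDA-MB-231 cells were grown in DMEM with 10% FBS and 1% streptomycin/penicillin at 37 °C, 5% CO2. They were treated with varying concentrations of test compound for 48 h and examined by inverted light microscopy. Phenotypic changes were scored as cell shrinkage, apoptotic body formation and membrane blebbing.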

Data set [6] concerns MDA-MB-231 cells. As to the kind of experiment: Annexin V-FITC/PI flow cytometry. Format: cell-based. Particulars: MDA-MB-231, Annexin V-FITC & PI, post-treatment. Summed up:
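MDA-MB-231 cells were kept in DMEM with 10% FBS and 1% streptomycin/penicillin at 37 °C under 5% CO2. Cells were treated with the test compound for 48 h, with doxorubicin as the standard and untreated cells for comparison. Cells were then harvested, rinsed, suspended in PBS, stained with Annexin V-FITC/PI and held 20 min in the dark before flow cytometry. Early apoptosis was Annexin V+/PI−; late apoptosis was Annexin V+/PI+.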
In general terms: A flow cytometer gives signals particle by particle.

The subject of data set [7] is MDA-MB-231 cells. Nature of the data set: DNA fragmentation by gel electrophoresis. In kind it is cell-based. Particulars: post-treatment. An outline of the steps:
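MDA-MB-231 cells kept in DMEM with 10% FBS and 1% streptomycin/penicillin at 37 °C, 5% CO2. Genomic DNA was extracted with a commercial kit from cells before and after test compound treatment, and its quality was checked by nanodrop. DNA plus 1X loading dye was run on agarose gel, viewed under a UV transilluminator and imaged on a gel documentation system. Doxorubicin served as reference.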

Data set [8] concerns MDA-MB-231 cells. Nature of the data set: qRT-PCR relative gene expression of P53, BAX and BCL-2. In kind it is cell-based. Particulars: MDA-MB-231, 48 h. An outline of the steps:
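RNA was extracted from cells after 48 h of treatment with test compound, and its purity was checked by nanodrop. P53, BAX and BCL-2 expression was normalised to β-actin as the housekeeping gene. Treated and untreated cells were compared by ANOVA.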

Where [9] appears, read: MDA-MB-231, 24 h, read-out: IC50 after 24 h (µM).
The mark [10] stands for this setting: MDA-MB-231, 24 h, read-out: IC50 after 24 h in µg/mL.
Setting [11] is: MDA-MB-231, 48 h, read-out: IC50 after 48 h (µM).
The mark [12] stands for this setting: MDA-MB-231, 48 h, read-out: IC50 after 48 h in µg/mL.

Where “and” joins values, the source holds several entries; their conditions need not be identical. Identical values can stand only once. Like-named read-outs stand apart in the source and are kept apart here.

In the case of `O=c1c2cc(Cl)ccc2nc(S)n1-c1ccc(F)cc1` [Compound 1, 6-Chloro-3-(4-fluorophenyl)-2-mercaptoquinazolin-4(3H)-one], the IC50 was 44.3 µM in data set [1] (setting [9]), 13.6 ± 0.12 µg/mL in [1] (setting [10]), 23.6 µM in [1] (setting [11]) and 7.23 ± 0.15 µg/mL in data set [1] (setting [12]). For the same compound, the IC50 at 48 h in [2] was 80 µg/mL and 261 µM.
In general, inhibition refers to the share of the control response that was lost under treatment. For the compound `CCSc1nc2ccc(Cl)cc2c(=O)n1-c1ccc(F)cc1` [Compound 3a, 6-Chloro-2-(ethylthio)-3-(4-fluorophenyl)quinazolin-4(3H)-one], the inhibition at 2 µM on KSP ATPase [3] is 88.3 ± 3.86%. The IC50 on KSP ATPase [4] is 0.0887 ± 0.00316 µM; at PI3Kδ, 0.0382 ± 0.00215 µM; in data set [1] (setting [9]), 28.5 µM; in [1] (setting [10]), 9.54 ± 0.11 µg/mL; in data set [1] (setting [11]), 14.5 µM; in [1] (setting [12]) it was 4.86 ± 0.18 µg/mL. Further, the IC50 at 48 h in [2] was 98.3 µg/mL and 294 µM. Besides, the “Morphological changes of treated cells” value in the data set on MDA-MB-231 cells [5] was “cell shrinkage, apoptotic bodies formation, and membrane blebbing”. In the data set with MDA-MB-231 cells [6], the “Number of cells in the early and late apoptosis versus untreated cells” value is reported as “significant increase”. In the data set on MDA-MB-231 cells [7], the DNA fragmentation entry is “internucleosomal fragmentation was noticed”. For the same compound, in the data set on MDA-MB-231 cells [8], the “Relative gene expression of BAX” value is reported as “significant overexpression”. Further, in the data set on MDA-MB-231 cells [8], the “Relative gene expression of BCL-2” value is on record as “downregulation”. Moreover, in the data set with MDA-MB-231 cells [8], the “Relative gene expression of P53” value is “significant overexpression”.
Consider `CCOC(=O)CSc1nc2ccc(Cl)cc2c(=O)n1-c1ccc(F)cc1` [Compound 3c, Ethyl 2-((6-chloro-3-(4-fluorophenyl)-4-oxo-3,4-dihydroquinazolin-2-yl)thio)acetate], for which the IC50 in data set [1] (setting [9]) is 56 µM; in data set [1] (setting [10]), 22 ± 0.13 µg/mL; in data set [1] (setting [11]) it was 17.8 µM; in [1] (setting [12]), 7.01 ± 0.12 µg/mL. The IC50 at 48 h in [2] was 58.3 µg/mL and 148 µM.
Regarding `O=c1c2cc(Cl)ccc2nc(SCc2ccc(Cl)cc2)n1-c1ccc(F)cc1` [Compound 3d, 6-Chloro-2-((4-chlorobenzyl)thio)-3-(4-fluorophenyl)quinazolin-4(3H)-one], the IC50 was 21 µM in data set [1] (setting [9]), 9.05 ± 0.1 µg/mL in data set [1] (setting [10]), 15.3 µM in data set [1] (setting [11]) and 6.59 ± 0.09 µg/mL in data set [1] (setting [12]). Further, the IC50 at 48 h in [2] is 65.4 µg/mL and 152 µM.
Take `O=c1c2cc(Cl)ccc2nc(SCc2ccc(C(F)(F)F)cc2)n1-c1ccc(F)cc1` [Compound 3f, 6-Chloro-3-(4-fluorophenyl)-2-((4-(trifluoromethyl)benzyl)thio)quinazolin-4(3H)-one]: the IC50 is 58.9 µM in data set [1] (setting [9]), 27.39 ± 0.1 µg/mL in [1] (setting [10]), 37 µM in [1] (setting [11]) and 17.19 ± 0.12 µg/mL in data set [1] (setting [12]). In addition, in data set [2], the IC50 at 48 h is 67.8 µg/mL and 146 µM.
Turning to `O=c1c2cc(Cl)ccc2nc(SCc2cc(C(F)(F)F)cc(C(F)(F)F)c2)n1-c1ccc(F)cc1` [Compound 3g, 2-((3,5-Bis(trifluoromethyl)benzyl)thio)-6-chloro-3-(4-fluorophenyl)quinazolin-4(3H)-one], the inhibition at 2 µM at KSP ATPase [3] turned out to be 90.5 ± 2.16%. The IC50 on KSP ATPase [4] is 0.0774 µM; against PI3Kδ, 0.0578 ± 0.00275 µM; in [1] (setting [9]) it was 50.5 µM; in data set [1] (setting [10]), 26.92 ± 0.09 µg/mL; in [1] (setting [11]), 38.1 µM; in [1] (setting [12]) it was 20.3 ± 0.23 µg/mL. For the same compound, the IC50 at 48 h in data set [2] was 70.4 µg/mL and 132 µM.
`O=c1c2cc(Cl)ccc2nc(SCc2ccc(Br)cc2F)n1-c1ccc(F)cc1` [Compound 3h, 2-((4-Bromo-2-fluorobenzyl)thio)-6-chloro-3-(4-fluorophenyl)quinazolin-4(3H)-one]: the inhibition at 2 µM on KSP ATPase [3] was determined as 92.6 ± 2.35%. The IC50 against KSP ATPase [4] is 0.0735 µM; at PI3Kδ, 0.0538 ± 0.0031 µM; in [1] (setting [9]), 30.2 µM; in data set [1] (setting [10]), 14.89 ± 0.11 µg/mL; in data set [1] (setting [11]) it was 16.5 µM; in data set [1] (setting [12]) it was 8.14 ± 0.13 µg/mL. The IC50 at 48 h in [2] was 51.4 µg/mL and 104 µM.
In the case of `N#Cc1ccc(CSc2nc3ccc(Cl)cc3c(=O)n2-c2ccc(F)cc2)cc1` [Compound 3i, 4-(((6-Chloro-3-(4-fluorophenyl)-4-oxo-3,4-dihydroquinazolin-2-yl)thio)methyl)benzonitrile], the IC50 is 95.6 µM in [1] (setting [9]), 40.33 ± 0.11 µg/mL in [1] (setting [10]), 62.8 µM in data set [1] (setting [11]) and 26.49 ± 0.13 µg/mL in data set [1] (setting [12]). Moreover, the IC50 at 48 h in data set [2] was 86.5 µg/mL and 205 µM.
With `O=c1c2cc(Cl)ccc2nc(SCc2ccc([N+](=O)[O-])cc2)n1-c1ccc(F)cc1` [Compound 3j, 6-Chloro-3-(4-fluorophenyl)-2-((4-nitrobenzyl)thio)quinazolin-4(3H)-one], the IC50 in data set [1] (setting [9]) is 50.9 µM; in [1] (setting [10]) it was 22.48 ± 0.12 µg/mL; in [1] (setting [11]), 31.6 µM; in data set [1] (setting [12]), 13.96 ± 0.12 µg/mL. Moreover, the IC50 at 48 h in [2] was 78.3 µg/mL and 177 µM.
For `O=C1c2ccccc2C(=O)N1CSc1nc2ccc(Cl)cc2c(=O)n1-c1ccc(F)cc1` [Compound 3k, 2-(((6-Chloro-3-(4-fluorophenyl)-4-oxo-3,4-dihydroquinazolin-2-yl)thio)methyl)isoindoline-1,3-dione], the IC50 in [1] (setting [9]) was 38 µM; in [1] (setting [10]), 17.71 ± 0.14 µg/mL; in [1] (setting [11]), 18.4 µM; in data set [1] (setting [12]) it was 8.57 ± 0.1 µg/mL. The IC50 at 48 h in [2] was 80.5 µg/mL and 173 µM.
Turning to `O=C(CSc1nc2ccc(Cl)cc2c(=O)n1-c1ccc(F)cc1)Nc1cccc2ccccc12` [Compound 3l, 2-((6-Chloro-3-(4-fluorophenyl)-4-oxo-3,4-dihydroquinazolin-2-yl)thio)-N-(naphthalen-1-yl)acetamide], the IC50 in data set [1] (setting [9]) is 26.9 µM; in [1] (setting [10]), 13.18 ± 0.13 µg/mL; in data set [1] (setting [11]) it was 14.2 µM; in [1] (setting [12]) it was 6.98 ± 0.12 µg/mL. In data set [2], the IC50 at 48 h was 79 µg/mL and 161 µM.
As for `COc1cccc2c1C(=O)c1c(O)c3c(c(O)c1C2=O)C[C@@](O)(C(=O)CO)C[C@@H]3O[C@H]1C[C@H](N)[C@H](O)[C@H](C)O1` [Doxorubicin, reference compound], the IC50 was 1.41 µM in data set [1] (setting [11]) and 0.77 ± 0.14 µg/mL in [1] (setting [12]). Further, the IC50 at 48 h in data set [2] is 40.5 µg/mL and 74.5 µM.
Turning to `Cc1ccc(C(=O)N(CCCN)[C@@H](c2nc3cc(Cl)ccc3c(=O)n2Cc2ccccc2)C(C)C)cc1` [Ispinesib, reference compound], the inhibition at 2 µM on KSP ATPase [3] was 95.5 ± 2.24%.
